# Source: PubChem BioAssay (several laboratories)
# Most compounds without a hit are left out; they make up all but 5.6% or so of the library.
# UPR XBP1 act – adaptive UPR (XBP1) activation; CHO-XBP1 luciferase reporter, IRE1-XBP1 UPR activation, luminescence; percent of tunicamycin response, DMSO as zero; activation, % at 20 µM; hit rate 0.33% among 330,000; AID 463104;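 active = versus positive control, 20 µM dose yields 30% or more activation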;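 also: 100% = tunicamycin at 10 µg/mL and 0% = DMSO only wells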
#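 Signal: luciferase luminescence; Assay system: CHO-XBP1 luciferase reporter cells; Amount: one thousand reporter cells per well; Dosing: 20 µM single concentration, DMSO 1%; Benchmarks: high control tunicamycin 10 µg/mL final, low control DMSO vehicle only; Schedule: 6 h compound exposure at 37 °C, 5% CO2; Evaluation: percent activation relative to tunicamycin reference.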
# GRIN3A LBD mod – NR3A (human) ligand-binding domain modulation; NR3A LBD differential scanning fluorimetry, Tm shift; 0% = protein alone, 100% = glycine-bound protein; Tm shift relative to glycine control, % at 25 µM; hit rate 2.5% among 340,000;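 active = melting temperature shift of at least 10% of the positive control shift, at one fixed dose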
# aDG glyco act – increases alpha dystroglycan glycosylation; Pro5-aDG cells, alpha-DG glycosylation AlphaScreen (IIH6); 0% Pro5, 100% B10-LARGE cell signal; activation, % at 10 µM; hit rate 0.22% among 360,000; AID 624168;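 active = activation of at least 8% versus controls, or a plate z-score of at least 8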;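 also: Pro5 are CHO cells carrying HIG-tagged alpha-DG that lacks glycosylation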
# CHOP inh – blocks CHOP induction under ER stress | AID 2732 | inhibition, % at 10 µM | hit rate 3.8% among 220,000 | CHO-K1 CHOP-promoter luciferase, tunicamycin-induced, 15-18 h;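 active = compounds that reduced the stress-induced luciferase reporter signal by more than about 70% of percent inhibition, limit read from the data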;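 also: 0% = tunicamycin plus vehicle and 100% = wells without tunicamycin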
# UPR CHOP act – activators of apoptotic arm of unfolded protein response (CHOP) | hit rate 0.34% among 330,000 | CHO-CHOP luciferase reporter, UPR activation, luminescence; percent of tunicamycin response over DMSO baseline | activation, % at 10 µM | AID 449763;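 active = at 10 µM dose, activation of 40% or more, normalized to positive control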;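 also: 100% = tunicamycin at 10 µg/mL and 0% = DMSO alone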
#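 assay system = CHO CHOP reporter cells | amount = 500 CHO-CHOP cells per well | buffer or medium = F12 with 10% FBS | incubation = 16-18 h cell attachment, then 6 h compound exposure, 37 °C | detection = luminescence read with Steady-Glo | read-out = percent activation relative to tunicamycin control | controls = tunicamycin high control, DMSO low control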
# MPTP inh – blocks calcium-induced mitochondrial swelling; hit rate 1.4% among 360,000; inhibition, % at 10 µM; isolated mouse mitochondria, Ca2+ swelling absorbance, 30 min;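 active = inhibition of 50% or more, scaled per plate between neutral and stimulator controls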;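 also: 0% = DMSO wells given calcium and 100% = 1 mM EGTA wells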
# * hit, by the source's call; . = not tested or not shown.
SMILES,UPR XBP1 act,GRIN3A LBD mod,aDG glyco act,CHOP inh,UPR CHOP act,MPTP inh
COc1ccc(NS(=O)(=O)c2cc([N+](=O)[O-])ccc2N/N=C/c2c(C)[nH]c3ccccc23)cc1,.,28.4*,-0.5,.,.,2.1
O=C(Nc1ccc(-c2csc(Nc3ccccc3)n2)cc1)c1cccc(C(F)(F)F)c1,14.1,25.9*,-0.5,90.7*,9.9,1.3
CCOC(=O)c1sc(NC(=O)c2cc3ccccc3o2)nc1C,2.0,-2.8,0.0,-42.5,6.5,1.9
COc1ccc(Nc2nc(-c3ccccc3O)nc3ccccc23)cc1,0.6,34.2*,0.1,.,-0.5,0.1
CCN(CC)C(=O)c1c[nH]c2ccc(S(=O)(=O)Nc3cc(C)cc(C)c3)cc2c1=O,-1.5,1.0,0.4,9.0,2.5,0.5
NC(=O)c1ccc(C(F)(F)F)n(Cc2cccc(Cl)c2)c1=O,1.4,-16.2,0.9,72.2*,-0.5,-0.7
CCC(=O)NCc1cc(-c2nn(C)c(=O)c3ccccc23)ccc1C,1.6,-1.4,0.0,6.1,1.3,1.5
Nc1c(C(=O)O)sc2nc(-c3ccccc3)c3c(c12)CCCC3,1.6,-1.0,-0.1,15.6,1.2,1.8
Cc1ccnc(Nc2nc(-c3ccccc3)cs2)c1,0.7,-6.8,0.0,.,4.9,1.2
Nc1c(C(=O)N/N=C/c2ccccc2)cnn1-c1ccccc1,1.2,14.8*,0.5,0.8,5.3,0.5
CCn1c2ccccc2c2cc(NC(=O)CSc3nnc(-c4ccc(OC)c(OC)c4)n3N)ccc21,2.0,-0.9,0.3,41.9,2.3,-0.2
CC(=O)Nc1cccc(OCCOc2cccc([N+](=O)[O-])c2)c1,.,2.6,-0.2,.,.,1.4
C/C(=N\O)C(C)(C)Nc1cccc(Br)c1,-5.2,1.2,0.2,7.3,-1.0,1.8
O=C(Nc1cccc(Br)c1)c1cc2ccccc2o1,2.5,32.0*,0.3,47.8,6.9,21.6
C=CCn1c(SCC(=O)N2CCN(c3ccccc3)CC2)nc2c([nH]c3ccccc32)c1=O,72.9*,2.3,-0.7,.,20.6,-2.3
CCCC(=O)c1ccc(N2CCN(C(=O)c3ccc(Br)cc3)CC2)c(F)c1,-2.0,6.5,0.4,73.2*,-0.4,45.4
COc1ccc(C(=O)Nc2ccc(NC(=O)c3cccs3)cc2)cc1Cl,1.1,33.6*,0.4,-21.7,0.0,0.2
CNc1nc(-c2ccccc2)nnc1C(F)(F)F,2.8,-2.1,0.9,-6.7,3.0,0.4
Cn1c(=O)c(C(=O)COc2ccc(F)cc2Cl)c(N)n(Cc2ccccc2)c1=O,-1.5,-13.1,0.7,78.8*,-0.6,0.1
CCN1C(=O)[C@H]2[C@@H](c3ccc(-c4ccc(F)cc4)c(OC)c3)N[C@@](Cc3ccccc3)(C(=O)OC)[C@H]2C1=O,-2.1,-4.4,0.5,.,3.4,2.0
Nc1ncnc2c1ncn2[C@@H]1O[C@H](CNS(=O)(=O)c2cc(S(=O)(=O)c3ccccc3)cs2)[C@@H](O)[C@H]1O,-2.0,15.4*,-0.3,.,2.8,-0.4
CN(C)Cc1c(C(=O)N/N=C/c2cccnc2)nnn1-c1nonc1N,0.1,-0.7,0.4,.,1.1,-2.2
Nc1ccc(C(=O)Nc2nc3ccccc3s2)cc1,-6.5,7.7,-0.2,18.4,3.5,-1.3
CCOC(=O)n1c(=O)n(Cc2ccc(Cl)cc2Cl)c2ccccc21,-2.6,1.0,0.4,80.6*,-0.4,0.0
O=C(CCN(CCO)Cc1ccccc1)Nc1ccc(Br)cc1,1.9,-3.7,0.2,-9.2,-0.2,1.0
SMILES,UPR XBP1 act,GRIN3A LBD mod,aDG glyco act,CHOP inh,UPR CHOP act,MPTP inh
O=C(NCc1cccs1)c1cc2c(s1)CS(=O)(=O)C2,-1.4,15.3*,-0.4,8.8,-2.1,1.8
C#CCn1cc(/C=N/NC(=O)c2cc3ccccc3o2)c2ccccc21,-0.9,13.1*,0.0,4.5,-1.1,2.3
NC(=O)CSc1ncc(-c2ccc([N+](=O)[O-])cc2)[nH]1,-3.9,-0.3,-0.3,23.4,2.8,-0.7
O=C(C1CCC1)N1CCc2cc(S(=O)(=O)NCCN3CCN(c4ccccc4F)CC3)ccc21,3.8,0.9,1.5,74.1*,5.1,26.3
NC(=O)CC(NC(=O)Cc1ccc(Br)cc1)c1ccc(NCc2ccc(F)c(F)c2)c([N+](=O)[O-])c1 (centres undefined),-3.0,-2.3,-0.3,76.3*,2.0,-3.2
Cc1c(Cl)cccc1NC(=O)CCN1C(=O)C2CC=CCC2C1=O (centres undefined),-5.4,11.1*,-0.1,.,-0.3,-1.1
COc1ccc(OC)c(S(=O)(=O)NC2CC(=O)N(c3ccc(C)c(C)c3)C2)c1 (centres undefined),-1.1,1.2,0.3,.,-0.4,-1.7
CC1CCN(C(=O)C2CCN(C(=O)c3cc4sccc4n3Cc3ccc(F)cc3)CC2)CC1,-3.4,-0.9,0.0,71.0*,-0.7,4.1
O=[N+]([O-])c1cccc2c(Br)[nH]nc12,.,.,.,4.5,.,.
O=C(CN(Cc1ccc(Br)cc1)S(=O)(=O)c1ccccc1)NCc1cccnc1,-3.0,-0.3,4.7,.,-0.3,1.9
Cc1ccc(Nc2nc(-c3ccc(F)cc3)cs2)nc1,-2.5,-8.4,0.0,.,5.0,0.7
O=C(CSc1ncn(-c2ccccc2)n1)Nc1ccc2c(c1)OCCO2,-1.3,0.1,0.0,19.7,13.4,-1.5
COc1ccc(NC(=O)C2CCN(S(=O)(=O)c3c(C)noc3C)CC2)cc1Cl,-1.9,15.7*,0.0,57.9,0.9,1.1
COc1ccc(C(=O)COC(=O)/C=C/c2ccc(S(=O)(=O)Nc3cccc(S(N)(=O)=O)c3)cc2)cc1,-1.5,11.1*,-0.1,8.9,-0.7,14.0
COc1ccc(Cc2c(-c3ccc(F)cc3)nc3cc(C)c(Br)c(C)n23)c(C)c1,.,.,-0.4,.,.,0.7
Cc1cc(NS(=O)(=O)c2ccc(NC(=S)NC(=O)c3ccc(F)cc3)cc2)no1,-0.3,13.7*,-0.1,-0.7,3.0,-2.9
Nc1sc(-c2ccccc2)cc1C(=O)N/N=C/c1ccc(Cl)cc1,-0.5,13.2*,-0.1,-13.4,-0.9,2.7
O=C(N/N=C/c1cccc2ccccc12)c1cc2ccccc2o1,-4.7,17.8*,0.1,.,1.5,-0.7
Cc1cc2ccccc2c(=O)n1CC(=O)NCC(=O)N1CCN(c2cccc(Cl)c2)CC1,2.5,-1.9,-0.1,89.2*,-0.7,4.7
O=C(CCCCC(=O)NN=Cc1ccccc1O)NN=Cc1ccccc1O,.,35.4*,1.1,.,.,0.6
C=C1c2cccc(O)c2C(=O)C2C(=O)[C@]3(O)C(=O)C(C(N)=O)C(=O)[C@@H](N(C)C)[C@@H]3[C@@H](O)[C@H]12 (some centres undefined),-4.3,-8.0,0.0,.,1.1,9.1
c1ccc(-c2csc3ncnc(N4CCc5ccccc5C4)c23)cc1,.,12.7*,0.1,85.8*,.,4.7
